# Assay results collected from several papers.
# Target: Phosphatidylinositol 4,5-bisphosphate 3-kinase catalytic subunit beta isoform (PIK3CB, Homo sapiens, UniProt P42338)
SMILES,assay,system,conditions,measurement,result
CNc1cc(Oc2cc(C(=O)Nc3cc(N4CCN(C)CC4)cc(C(F)(F)F)c3)ccc2C)ncn1,"target engagement in cells, inhibitor, chemoproteomics",Huh-7,1 µM,inhibition,-11.6%
Cc1ccc(C(=O)Nc2ccc(CN3CCN(C)CC3)c(C(F)(F)F)c2)cc1C#Cc1cnc2cccnn12,"enzyme activity, inhibitor",,23.5 nM,remaining activity,99%
CS(=O)(=O)Nc1cc(-c2ccc3ncnc(Nc4ccc(F)c(Cl)c4)c3c2)cnc1Cl,"enzyme activity, inhibitor, FRET",,10 µM,inhibition,90 to 100%
CCCCNc1ncc2c(-c3ccc(F)cc3)nn(C[C@H]3CC[C@H](N)CC3)c2n1,"target engagement in cells, inhibitor, chemoproteomics",,20 mM,inhibition,16.7%
CCOCCn1cc(C(=O)Nc2ccc(-n3nc(-c4cccnc4)cc3C(F)(F)F)cn2)ccc1=O,"cell-free assay, competition with immobilised ligand",,1 µM,remaining binding,82%
COc1cccc2c(NCc3ccccc3)nc(-n3c(N)nc4ccccc43)nc12,"target engagement in cells, inhibitor, chemoproteomics",,20 mM,inhibition,5.6%
Nc1ncnc2occ(-c3ccc(NC(=O)Nc4cc(C(F)(F)F)ccc4F)cc3)c12,"cell-free assay, inhibitor",,20 µM,remaining signal,86%
COc1cc(-c2cc(-c3ccc(N4CCNCC4)cc3)cnc2C)cc(OC)c1OC,"enzyme activity, inhibitor",,1 µM,inhibition,6%
O=C(N1CCS(=O)(=O)CC1)N1C[C@H](c2ccc(OC(F)(F)F)cc2)C[C@H](c2nc(C3CC3)no2)C1,"cell-free assay, competition with immobilised ligand",,1 µM,remaining binding,66%
